Test results: ChEMBL document CHEMBL4513216, “Probing the Open Global Health Chemical Diversity Library for Multistage-Active Starting Points for Next-Generation Antimalarials” (ACS Infect Dis, 2020)

Experiment: Toxicity liver stage against HepG2, at 10uM
Assay type: cell-based
Design: test concentration 10 uM, cell line HepG2-A16-CD81EGFP
Settings: human, HepG2-A16-CD81EGFP cells; read-out: INHIBITION
Method in brief: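 Uninfected HepG2-A16-CD81EGFP cells, 3 × 10^3 per well, 1536-well, plated on prespotted compound at 10 μM final, parasite-free screening media added to match infected plates; puromycin 10 μM positive, DMSO 0.5% negative; run in parallel with 48 h PbLuc assay at 37 °C, 5% CO2; viability by CellTiter-Glo luminescence, normalized to controls.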

Row | SMILES | cytotoxicity at 10 µM [%]
1 | O=C(NC1CCCC1)O[C@H]1COCCN(c2nc3ccccc3o2)C1 | -3.51
2 | FC(F)(F)c1ccc2[nH]c([C@H]3CCNC3)nc2c1 | 2.91
3 | Cc1cncc(Oc2ccc(CO)cc2)n1 | 5.81
4 | O=S(=O)(c1ccccc1)N1C[C@@H]2COC[C@]2(COCC2CC2)C1 | 10.2
5 | CC(C)CNC(=O)N1CCOC2(CCNCC2)C1 | 9.28
6 | CS(=O)(=O)NCC1OCCc2cn(CC3CC3)nc21 (stereo not given) | 8.19
7 | Cc1sc(CN)nc1-c1ccc(Cl)cc1Cl | -1.14
8 | Cc1c(C)n(Cc2ccncc2)c2nc3c(c(N)c12)CCCC3 | 1.4
9 | Cc1cnc(N2C(=O)CSC2c2ccc(F)cc2)s1 (stereo not given) | -2.92
10 | CC(C)C(=O)Nc1cc(C(=O)NC2CC(C)(C)NC(C)(C)C2)nn1C | -7.04
11 | CSc1cccc(NC(C)C(=O)Nc2nccs2)c1 (stereo not given) | 3.05
12 | Cn1cc(-c2cc(-c3cnn(C)c3)n(CC(=O)NC3CC3)n2)cn1 | 2.94
13 | CCn1ccc(-c2cc(C(=O)O)n3ncc(Cl)c3n2)n1 | -3.05
14 | CN1C(=O)CC[C@@H]2N(C(=O)CCc3cccnc3)CCCC[C@@]21C | 3.82
15 | Cc1ccc(CN2CCc3c(nc4cc(C5CC5)nn4c3O)C2)s1 | -3.69
16 | Cc1ccc(C2CN(C(=O)c3ccn(C)c(=O)c3)CCO2)nc1 (stereo not given) | -17
17 | O=C(c1cccnc1)N1CCCC(c2ncncc2-c2ccncc2)C1 (stereo not given) | -23.4
18 | Cc1ccc(CC(=O)N2CCCC(c3n[nH]c4nccnc34)C2)cc1 (stereo not given) | -22.2
19 | CCN(CC)C(=O)CSc1ncc[nH]1 | -9.94
20 | Cc1ccc(-c2nc(CC(=O)NCC3CCCOC3)cs2)o1 (stereo not given) | -48
21 | CC(C)C(C(=O)O)c1cccc(Cl)c1 (stereo not given) | -12.8
22 | CNS(=O)(=O)c1cc(C(=O)N2CCCCCC2CC(C)C)co1 (stereo not given) | 11.2

Row | SMILES | cytotoxicity at 10 µM [%]
23 | O=C(NCC1SCCc2ccccc21)c1cscn1 (stereo not given) | -1.88
24 | Cc1nc(CC(=O)N2c3ccccc3OCC2C)cs1 (stereo not given) | -6.53
25 | CN(Cc1ccc(F)cc1)Cc1cc2c(cc1Br)OCCO2 | -138
26 | Cc1cnn(C2CN(c3nc(-c4ccncc4)nc4c3CCC4)C2)c1 | -46
27 | Cn1cc(C(=O)NCc2ccc(OC3CCCCC3)nc2)ccc1=O | 28.8
28 | NC(=O)c1ccc(NC(=O)N2CCN(c3cccs3)CC2)c(F)c1 | 1.97
29 | COCCOc1ncccc1CNC(=O)N1CCCCCC1 | -36
30 | CN(C)CCN(Cc1cccnc1)C(=O)c1ccn(-c2ccccc2)n1 | 2.41
31 | COc1ccc(C2CCCN2C(=O)c2ccc(=O)n(C)c2)cc1OC (stereo not given) | 11.3
32 | Cc1cnc(CN2CCCC(c3nc4ccccc4n3C(C)C)C2)o1 (stereo not given) | -8.14
33 | CN(C)C(=O)Cn1cc(C#N)c(=O)c2cc(Br)ccc21 | 15.7
34 | CCc1nc2n(n1)CCCC2Nc1nc(C2CC2)ns1 (stereo not given) | 3.03
35 | Cc1ccc(N2CCCC(N(C)Cc3noc(C4CC4)n3)C2)nn1 (stereo not given) | 1.6
36 | Cc1cc(C)c2c(c1)C(NCc1nnc3n1CCC3)CCCO2 (stereo not given) | -0.117
37 | O=C(c1cccnc1-n1cncn1)N1CCN(C2CCCC2)CC1 | 8.7
38 | CC(C)OCCOCc1cccc(NC(=O)NCC(=O)N(C)C)c1 | -5.53
39 | COC(C)c1noc(CN2CCCNCC2)n1 (stereo not given) | 5.6
40 | CCn1c(CNC(=O)Nc2nc(C)c(C)o2)nc2ccccc21 | -5.3
41 | Cc1ccc(C2CCCN2S(=O)(=O)N(C)Cc2cnn(C)c2)o1 (stereo not given) | 15.8
42 | CC(C)CN1C(=O)C2(CCCC2)NC1c1c[nH]nc1-c1cccnc1 (stereo not given) | 7.76
43 | CCc1nnnn1Cc1csc(N(C)C(C)=O)n1 | 0.63
44 | COc1cccc2c1N(C(=O)c1ccc(C)nc1)CCC2 | 1.36

Row | SMILES | cytotoxicity at 10 µM [%]
45 | CN(CC(=O)N(C)C1CCCCC1)Cc1nc2ccccc2c(=O)[nH]1 | 2.26
46 | Cc1nn(C)cc1C(=O)Nc1cccc(CN2CCC(CO)CC2)c1 | -10.2
47 | CC(C)C(=O)N1CC[C@H]2N(C)CC[C@@]2(C(=O)Nc2ccccc2)CC1 | -107
48 | CCN1CCO[C@@H]2CN(C(=O)NCc3ccccc3)CC[C@@H]2C1 | -117
49 | CN1C(=O)CC(c2ccccc2)C12CCN(c1ncc(F)cn1)CC2 (stereo not given) | -108
50 | COCC(=O)NCc1cc(=O)n2c(n1)CN(Cc1nccs1)CCC2 | -107
51 | NC(=O)c1noc(Cn2ncc3ccccc3c2=O)n1 | -1.26
52 | CC(C)c1nc(CN(C)C(=O)Cn2nc3ccccc3n2)no1 | 10.2
53 | CCn1ncnc1CN1CCOC(Cc2cccc3ccccc23)C1 (stereo not given) | 2.53
54 | COc1ccc2c(c1)C(C(=O)N(C)CCc1scnc1C)CC(=O)N2 (stereo not given) | -42.3
55 | Cc1cc(F)ccc1OC1(C(=O)O)CCN(Cc2nccn2C)CC1 | 0.334
56 | CCC[C@H]1CN(S(=O)(=O)c2cc(C)ccc2F)C[C@@H]1N | 2.33
57 | CCCOCCN1CCc2[nH]c(-c3ccccc3)nc2C1 | -124
58 | CCc1c(C)nn(CCNC(=O)c2cnn[nH]2)c1C | -5.28
59 | CSc1ncc(C(=O)N2CCN(c3ccccc3C)CC2C)cn1 (stereo not given) | 0.642
60 | Cc1noc(C)c1CC(=O)N1CCCC(Cn2ccnc2C)C1 (stereo not given) | -3.6
61 | Cc1cc(N2CCC3(CCCN(C4CCOCC4)C3=O)C2)ccn1 (stereo not given) | -134
62 | Cc1nn(C)c(C)c1NC(=O)c1cccc(CN2CCS(=O)(=O)CC2)c1 | -15.8
63 | Cc1cc(CN(C)C2CCN(c3cccc(-c4cscn4)c3)CC2)on1 | -0.371
64 | Cc1ccccc1C(=O)NC[C@@H]1CCN(C(=O)CN2CCCC2)C[C@H]1O | -39.8
65 | O=c1cnc2ccccc2n1CCCn1cccn1 | -26.4
66 | COc1ccc(CCC(C)Nc2cccc(SC)c2)cc1 (stereo not given) | -1.11

Row | SMILES | cytotoxicity at 10 µM [%]
67 | CCc1c(C)nn(CCN2CC3(CCOC3)CCC2=O)c1C (stereo not given) | 1.94
68 | O=C(Nc1ccc(-n2cccn2)cc1)N1C[C@H](O)[C@@H](N2CCOCC2)C1 | -45.9
69 | Cc1nnsc1C(=O)NCc1cccnc1N(C)Cc1ccccc1 | -6.91
70 | CS(=O)(=O)N1CCOC(CNC(=O)c2cccc(C#N)c2)C1 (stereo not given) | -5.69
71 | Cc1ccc(C(=O)N2CC(C)(C)[C@@](C)(O)C2)cc1N1CCNC1=O | -2.76
72 | CC(C)(C)c1ccc(-c2n[nH]c3c2CN(CC2CCOC2)CC3)cc1 (stereo not given) | -40.1
73 | CCn1c(CC2CCNCC2)nn(Cc2ccc(C(=O)NC)o2)c1=O | 9.17
74 | CCc1c(C)nc(C)nc1N1C[C@@H](CN(C)C)[C@@H](CO)C1 | -0.247
75 | OC1(c2cn(CC3CCN(C4CCSC4)CC3)nn2)CCCC1 (stereo not given) | 0.445
76 | CCN1CC(C(=O)NCCn2cccc2)CCC1=O (stereo not given) | -1.64
77 | CC(C)(C)N1CC(C(=O)N2CCN(CCc3ccccc3)CC2)CC1=O (stereo not given) | 23.4
78 | O=C1CN(Cc2ccc(-c3ccccc3C(=O)O)cc2)CCN1 | -1.88
79 | Clc1ccccc1-c1nc(CNC2CCc3ncnn3C2)co1 (stereo not given) | -7.6
80 | O=C(C1CCCN1Cc1nc(-c2ccco2)no1)N1CCSCC1 (stereo not given) | -5.8
81 | CCOc1cccc(CNC(=O)N2CCC(Cc3cnn(C)c3)C2)c1 (stereo not given) | -3.16
82 | COC(=O)C(c1cc(F)ccc1F)N(C)C(=O)c1cnc(C)cn1 (stereo not given) | 0.111
83 | Cc1nc(C)n(CC2CCCN(CCCc3ccccc3)C2)n1 (stereo not given) | -6.02
84 | Nc1cc2c(nn1)CCN(C(=O)c1cccc3c1OCCO3)C2 | -8.72
85 | O=C(NCCn1ccnc1)c1ccn(-c2cccc(F)c2)n1 | -5.28
86 | Cc1ccccc1C1(C(=O)NCCN2CCCC2)CCOCC1 | -7.54
87 | CCN(CC1CCOC1)C(=O)Nc1ccc(N2CCCC2)nc1 (stereo not given) | -7.1
88 | Cc1cc(C)n(CC2CCCN2C(=O)c2cc[nH]n2)n1 (stereo not given) | -3.8

Row | SMILES | cytotoxicity at 10 µM [%]
89 | COc1ncccc1NC(=O)NCC(O)c1ccc(F)cc1F (stereo not given) | 30.9
90 | O=C(CCOCc1ccccc1)N1CCCC1c1noc(C2CC2)n1 (stereo not given) | -4.74
91 | Cc1cnn(C2CCCN(C(=O)c3cn4cccnc4n3)C2)c1 (stereo not given) | -11.4
92 | CCc1nccn1C1CCCN(C(=O)c2cnn(C)c2C2CC2)C1 (stereo not given) | -12.8
93 | COc1ccc(-n2ccc(C(=O)NCCN3CCCCC3C)n2)cc1 (stereo not given) | -8.43
94 | COCCOc1cccc(C(=O)N2CCCC(n3ccnc3C)C2)c1 (stereo not given) | -12
95 | COc1c(C2CCCN2C(=O)c2c[nH]c3ncccc23)c(C)nn1C (stereo not given) | -6.49
96 | COc1ccccc1OCC(=O)NS(=O)(=O)c1ccccc1Br | -9.8
97 | COc1ccc(C(C)N(C)Cc2c(C3CC3)[nH]c3ncccc23)cc1 (stereo not given) | -2.45
98 | Fc1cnc(N2C[C@@H](OCC3CCOCC3)[C@H]3OCCC[C@H]32)nc1 | 10.5
99 | Cc1occc1C(=O)N1Cc2nccn2CC(CN(C)C)C1 (stereo not given) | -97.7
100 | CCN1C[C@H]2C3(CCN(S(C)(=O)=O)CC3)CC[C@@]2(C(=O)N(C)C)C1 | -107
101 | O=C(c1ccco1)N1C[C@H]2CCCN(Cc3ccoc3)[C@H]2C1 | 0.276
102 | CC(C)Oc1cccc(CNC(Cc2ccsc2)c2nccs2)c1 (stereo not given) | 0.732
103 | O=C(NCC1CC1)[C@@H]1CCO[C@@H]2CCN(c3ncccn3)C[C@@H]21 | 7.64
104 | O=C(c1ccc(F)cc1)N1CCN2C[C@H](Oc3cccnc3)C[C@H]2C1 | 3.77
105 | O=C(O)CN1CCCC2(CCN2Cc2cccc(F)c2)C1 (stereo not given) | -108
106 | O=C(c1ccccc1F)N1CCC2(CC1)CC(N1CCCC1)CO2 (stereo not given) | -120
107 | CN(Cc1ccco1)[C@@H]1CN(Cc2nccs2)C[C@@H]2CCCO[C@@H]21 | 6.07
108 | Cc1ccc(N2CCO[C@H]3CN(CC4CC4)C[C@H]32)nn1 | -7.93
109 | CNC(=O)CC1CC2(CCN(CC3CC3)CC2)Oc2ccccc21 (stereo not given) | -0.0368
110 | CC(C)c1nc(C(=O)N2C[C@@H]3CC[C@H]2CN(C2CCOCC2)C3)cs1 | 5.31
